ChEMBL document CHEMBL4177755, “Combating Drug-Resistant Fungi with Novel Imperfectly Amphipathic Palindromic Peptides” (J Med Chem, 2018)
≈ marks a conversion by molar mass, not a printed value. Calls of active or inactive are those of the source. No cut-off for these calls is given here.

What was measured:
Candida albicans [1] = test: Antifungal activity against Candida albicans cgmcc 2.2086 after 48 hrs by broth microdilution method; type: functional; details: cgmcc 2.2086, 48 h
Summary of the method: (§1)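 Modified CLSI M27-A2 broth microdilution. Yeast at (0.5−1) × 10^3 CFU/mL in MOPS-buffered RPMI 1640 was mixed 1:1 with peptide serially diluted in 0.2% BSA and incubated 48 h at 28 °C. Absorbance was read at 492 nm; MIC is the lowest concentration inhibiting 95% of growth. Triplicate, three biological replicates.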

Candida tropicalis [2] = test: Fungicidal activity against Candida tropicalis cgmcc 2.1975 after 96 hrs; type: functional; details: cgmcc 2.1975, 96 h, read-out: MFC99.9
Summary of the method: (§2)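 Wells from the 48 h, 28 °C RPMI 1640/MOPS microdilution plates were plated on YM agar and incubated a further 48 h at 28 °C. MFC is the lowest concentration killing at least 99.9% of cells. Run in triplicate with three biological replicates.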

Candida albicans [3] = test: Antifungal activity against fluconazole-resistant Candida albicans 56214 after 48 hrs by broth microdilution method; type: functional; details: Candida albicans, 56214, 48 h; summary of the method: as §1
Candida albicans [4] = test: Antifungal activity against Candida albicans SP3903 after 48 hrs by broth microdilution method; type: functional; details: SP3903, 48 h; summary of the method: as §1
Candida albicans [5] = test: Antifungal activity against Candida albicans cgmcc 2.2086 in presence of 12.5% human heat-inactivated serum by broth dilution method; type: functional
Candida albicans [6] = test: Fungicidal activity against fluconazole-resistant Candida albicans 17546 after 96 hrs; type: functional; details: Candida albicans, 17546, 96 h; read-out: MFC99.9
Summary of the method: (§3)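 After the 48 h, 28 °C broth microdilution in MOPS-buffered RPMI 1640 (inoculum (0.5−1) × 10^3 CFU/mL), 50 μL from each well was plated on YM agar for a further 48 h at 28 °C. MFC is the lowest concentration killing at least 99.9% of cells. Triplicate, three biological replicates.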

Candida albicans [7] = test: Fungicidal activity against Candida albicans cgmcc 2.2086 after 96 hrs; type: functional; details: cgmcc 2.2086, 96 h, read-out: MFC99.9; summary of the method: as §3
Candida albicans [8] = test: Fungicidal activity against Candida albicans isolated from alveolar fluid after 96 hrs; type: functional; details: read-out: MFC99.9; summary of the method: as §3
Candida parapsilosis [9] = test: Antifungal activity against Candida parapsilosis cgmcc 2.3989 after 48 hrs by broth microdilution method; type: functional; details: Lodderomyces parapsilosis, cgmcc 2.3989, 48 h
Summary of the method: (§4)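 Modified CLSI M27-A2 broth microdilution. Yeast were suspended in MOPS-buffered RPMI 1640 at a final (0.5−1) × 10^3 CFU/mL and mixed 1:1 with peptide serially diluted in 0.2% BSA. Plates were incubated 48 h at 28 °C and read at A492. MIC is the lowest concentration giving 95% inhibition. Run in triplicate with three biological replicates.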

Candida albicans [10] = test: Antifungal activity against fluconazole-resistant Candida albicans 17546 after 48 hrs by broth microdilution method; type: functional; details: Candida albicans, 17546, 48 h; summary of the method: as §1
Candida albicans [11] = test: Fungicidal activity against Candida albicans 14936 after 96 hrs; type: functional; details: Candida albicans, 14936, 96 h; read-out: MFC99.9; summary of the method: as §3
Candida albicans [12] = test: Antifungal activity against Candida albicans SP3931 after 48 hrs by broth microdilution method; type: functional; details: SP3931, 48 h; summary of the method: as §1
Candida albicans [13] = test: Antifungal activity against Candida albicans cgmcc 2.2086 in presence of FeCl3 by broth dilution method; type: functional
Candida albicans [14] = test: Antifungal activity against Candida albicans isolated from alveolar fluid after 48 hrs by broth microdilution method; type: functional; summary of the method: as §1
Candida albicans [15] = test: Antifungal activity against Candida albicans cgmcc 2.2086 in presence of CaCl2 by broth dilution method; type: functional
Candida albicans [16] = test: Fungicidal activity against Candida albicans SP3876 after 96 hrs; type: functional; details: SP3876, 96 h, read-out: MFC99.9; summary of the method: as §3
Candida albicans [17] = test: Disruption of cytoplasmic membrane electrical potential in Candida albicans cgmcc 2.2086 at MFC after 800 secs by DiSC3-5 dye-based fluorescence spectrophotometric method; type: functional, organism-based
Summary of the method: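 Cells were loaded with the membrane potential-sensitive dye DiSC3-5, and its release on peptide treatment (various concentrations, including 1× MBC/MFC) was monitored as increasing fluorescence over 800 s.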

Candida albicans [18] = test: Antifungal activity against Candida albicans cgmcc 2.2086 in presence of 50% human heat-inactivated serum by broth dilution method; type: functional
Lipid bilayer [19] = test: Binding affinity to phosphatidylcholine/cholesterol large unilamellar vesicle assessed as induction of calcein leakage at 2 to 32 uM after 15 mins by spectrofluorophotometric method; details: 0.25 h
Summary of the method: (§5)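 Large unilamellar vesicles were made from PG/CL/PE (2:1:7), PC/PE/PI/ergosterol (5:4:1:2) or PC/cholesterol (10:1), loaded with 70 mM calcein in Tris/NaCl/EDTA buffer at pH 7.4, frozen and thawed 20 times, and extruded through 100 nm filters. Free dye was removed by gel filtration, and peptide-induced calcein release was measured.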

Candida albicans [20] = test: Antifungal activity against Candida albicans cgmcc 2.2086 in presence of MgCl2 by broth dilution method; type: functional
Lipid bilayer [21] = test: Binding affinity to phosphatidylcholine/phosphatidylethanolamine/phosphatidylinositol/ergosterol large unilamellar vesicle assessed as induction of calcein leakage at 2 to 32 uM after 15 mins by spectrofluorophotometric method; summary of the method: as §5
Candida albicans [22] = test: Antifungal activity against Candida albicans cgmcc 2.2086 in presence of KCl by broth dilution method; type: functional
Candida albicans [23] = test: Fungicidal activity against Candida albicans SP3931 after 96 hrs; type: functional; details: SP3931, 96 h, read-out: MFC99.9; summary of the method: as §3
Candida albicans [24] = test: Antifungal activity against Candida albicans 14936 after 48 hrs by broth microdilution method; type: functional; details: Candida albicans, 14936, 48 h; summary of the method: as §1
Candida albicans [25] = test: Antifungal activity against Candida albicans cgmcc 2.2086 in presence of ZnCl2 by broth dilution method; type: functional
Candida parapsilosis [26] = test: Fungicidal activity against Candida parapsilosis cgmcc 2.3989 after 96 hrs; type: functional; details: Lodderomyces parapsilosis, cgmcc 2.3989, 96 h; read-out: MFC99.9; summary of the method: as §2
Candida albicans [27] = test: Antifungal activity against Candida albicans SP3902 after 48 hrs by broth microdilution method; type: functional; details: SP3902, 48 h; summary of the method: as §1
Candida albicans [28] = test: Fungicidal activity against fluconazole-resistant Candida albicans 56452 after 96 hrs; type: functional; details: Candida albicans, 56452, 96 h; read-out: MFC99.9; summary of the method: as §3
Candida albicans [29] = test: Antifungal activity against Candida albicans cgmcc 2.2086 in presence of 25% human heat-inactivated serum by broth dilution method; type: functional
Candida albicans [30] = test: Fungicidal activity against Candida albicans 58288 after 96 hrs; type: functional; details: Candida albicans, 58288, 96 h; read-out: MFC99.9; summary of the method: as §3
Candida albicans [31] = test: Fungicidal activity against fluconazole-resistant Candida albicans 56214 after 96 hrs; type: functional; details: Candida albicans, 56214, 96 h; read-out: MFC99.9; summary of the method: as §3
Candida albicans [32] = test: Antifungal activity against Candida albicans 58288 after 48 hrs by broth microdilution method; type: functional; details: Candida albicans, 58288, 48 h; summary of the method: as §1
Candida albicans [33] = test: Antifungal activity against Candida albicans cgmcc 2.2086 in presence of NaCl by broth dilution method; type: functional
Candida albicans [34] = test: Fungicidal activity against Candida albicans SP3903 after 96 hrs; type: functional; details: SP3903, 96 h, read-out: MFC99.9; summary of the method: as §3
Candida albicans [35] = test: Antifungal activity against fluconazole-resistant Candida albicans 56452 after 48 hrs by broth microdilution method; type: functional; details: Candida albicans, 56452, 48 h; summary of the method: as §1
Pichia kudriavzevii [36] = test: Fungicidal activity against Candida krusei cgmcc 2.1857 after 96 hrs; type: functional; details: cgmcc 2.1857, 96 h, read-out: MFC99.9; summary of the method: as §2
Candida albicans [37] = test: Antifungal activity against Candida albicans cgmcc 2.2086 in presence of NH4Cl by broth dilution method; type: functional
Candida albicans [38] = test: Fungicidal activity against Candida albicans SP3902 after 96 hrs; type: functional; details: SP3902, 96 h, read-out: MFC99.9; summary of the method: as §3
Candida tropicalis [39] = test: Antifungal activity against Candida tropicalis cgmcc 2.1975 after 48 hrs by broth microdilution method; type: functional; details: cgmcc 2.1975, 48 h; summary of the method: as §4
Pichia kudriavzevii [40] = test: Antifungal activity against Candida krusei cgmcc 2.1857 after 48 hrs by broth microdilution method; type: functional; details: cgmcc 2.1857, 48 h; summary of the method: as §4
Candida albicans [41] = test: Antifungal activity against Candida albicans SP3876 after 48 hrs by broth microdilution method; type: functional; details: SP3876, 48 h; summary of the method: as §1

With `OC(Cn1cncn1)(Cn1cncn1)c1ccc(F)cc1F` [FLUCONAZOLE] the MIC95 (Candida albicans [1]) was 1 µM (≈ 0.306 µg/mL), the MFC (Candida tropicalis [2]) was 32 µM (≈ 9.8 µg/mL) and the MIC95 (Candida albicans [3]) was > 64 µM. The MIC95 (Candida albicans [4]) was 16 µM (≈ 4.9 µg/mL), the MIC (Candida albicans [5]) was 1 µM and the MFC (Candida albicans [6]) was > 64 µM. The MFC (Candida albicans [7]) was 2 µM (≈ 0.613 µg/mL), the MFC (Candida albicans [8]) was 8 µM (≈ 2.45 µg/mL) and the MIC95 (Candida parapsilosis [9]) was 4 µM (≈ 1.23 µg/mL). For the same compound, the MIC95 (Candida albicans [10]) was > 64 µM, the MFC (Candida albicans [11]) was > 64 µM and the MIC95 (Candida albicans [12]) was 1 µM (≈ 0.306 µg/mL). It also gave an MIC (Candida albicans [13]) of 1 µM, an MIC95 (Candida albicans [14]) of 2 µM (≈ 0.613 µg/mL) and an MIC (Candida albicans [15]) of 1 µM. For the same compound, the MFC (Candida albicans [16]) was > 64 µM, the Activity (Candida albicans [17]) was “inactive” and the MIC (Candida albicans [18]) was 2 µM. The Activity (Lipid bilayer [19]) was “Not Active”, the MIC (Candida albicans [20]) was 1 µM and the Activity (Lipid bilayer [21]) was “inactive”. For the same compound, the MIC (Candida albicans [22]) was 1 µM, the MFC (Candida albicans [23]) was 64 µM (≈ 19.6 µg/mL) and the MIC95 (Candida albicans [24]) was 32 µM (≈ 9.8 µg/mL). It also gave an MIC (Candida albicans [25]) of 1 µM, an MFC (Candida parapsilosis [26]) of 8 µM (≈ 2.45 µg/mL) and an MIC95 (Candida albicans [27]) of 16 µM (≈ 4.9 µg/mL). The MFC (Candida albicans [28]) was > 64 µM, the MIC (Candida albicans [29]) was 1 µM and the MFC (Candida albicans [30]) was > 64 µM. For the same compound, the MFC (Candida albicans [31]) was > 64 µM, the MIC95 (Candida albicans [32]) was 8 µM (≈ 2.45 µg/mL) and the MIC (Candida albicans [33]) was 1 µM. The MFC (Candida albicans [34]) was 64 µM (≈ 19.6 µg/mL), the MIC95 (Candida albicans [35]) was > 64 µM and the MFC (Pichia kudriavzevii [36]) was 64 µM (≈ 19.6 µg/mL). For the same compound, the MIC (Candida albicans [37]) was 1 µM, the MFC (Candida albicans [38]) was > 64 µM and the MIC95 (Candida tropicalis [39]) was 4 µM (≈ 1.23 µg/mL). For the same compound, the MIC95 (Pichia kudriavzevii [40]) was 64 µM (≈ 19.6 µg/mL) and the MIC95 (Candida albicans [41]) was > 64 µM.
